Test results from publication PMC9401513 (Clinical Cancer Research, 2021).

Legend:
advanced NSCLC = assay: Objective tumor response by RECIST v1.1, NSCLC; type: in vivo, human
Method in brief: (§1)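 Investigators assessed tumor response by RECIST v1.1 every 6 weeks (every-3-weeks cohorts) or every 8 weeks (every-2-weeks cohorts). CR and PR in expansion cohorts were confirmed by repeat assessment at least 4 weeks later, and ORR was calculated. NSCLC patients were preselected for moderate-to-high tumor PTK7 by IHC. Later TNBC patients were preselected for moderately high-to-high PTK7. Ovarian cancer patients were platinum-resistant and not preselected.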

advanced TNBC = assay: Objective tumor response by RECIST v1.1, TNBC; type: in vivo, human; details: every 3 weeks
Method in brief: as §1

[1] = system: platinum-resistant ovarian cancer; assay: Objective tumor response by RECIST v1.1, ovarian cancer; type: in vivo, human
Method in brief: as §1

[2] = Immunogenicity: anti-drug antibodies and neutralizing antibodies; type: in vivo, human
Method in brief: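 Anti-drug antibodies were measured by a validated electrochemiluminescent assay. Samples were taken on days 1 and 15 of cycle 1, day 1 of each later cycle, and at end of treatment. ADA-positive samples were tested for neutralizing antibodies by a validated competitive ligand-binding electrochemiluminescent method.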

[3] = system: patient-derived xenograft models; details: cited from earlier work
[4] = every 2 weeks, N = 6, (95% CI), NR, not reached
[5] = every 3 weeks, N = 25, (95% CI)
[6] = every 2 weeks, N = 19, (95% CI)
[7] = every 3 weeks, N = 44, (95% CI)

B1: cofetuzumab pelidotin (conjugate, chains of the INN, looked up)
VH: QVQLVQSGPEVKKPGASVKVSCKASGYTFTDYAVHWVRQAPGKRLEWIGVISTYNDYTYNNQDFKGRVTMTRDTSASTAYMELSRLRSEDTAVYYCARGNSYFYALDYWGQGTSVTVSS
VL: EIVLTQSPATLSLSPGERATLSCRASESVDSYGKSFMHWYQQKPGQAPRLLIYRASNLESGIPARFSGSGSGTDFTLTISSLEPEDFAVYYCQQSNEDPWTFGGGTKLEIK
modifications: auristatin-0101 payload, vc linker
PRs (number) (advanced NSCLC; 2.8 mg/kg every 3 weeks): 4
PRs (number) (advanced NSCLC; 3.2 mg/kg every 2 weeks): 2
overall objective response rate (advanced NSCLC; both regimens, n = 31): 19%
CR (advanced NSCLC; every 2 weeks, N = 6): 0 N
PR (advanced NSCLC; every 2 weeks, N = 6): 2 N
ORR (advanced NSCLC; every 2 weeks, N = 6, (95% CI)): 33 (4–78) %
mDOR (advanced NSCLC; [4]): NR (3.7–NR)
mPFS (advanced NSCLC; [4]): 2.7 (1.0–NR) mo
CR (advanced NSCLC; every 3 weeks, N = 25): 0 N
PR (advanced NSCLC; every 3 weeks, N = 25): 4 N
ORR (advanced NSCLC; [5]): 16 (5–36) %
mDOR (advanced NSCLC; [5]): 5.7 (1.5–9.9) mo
mPFS (advanced NSCLC; [5]): 2.9 (1.4–6.1) mo
CR (advanced TNBC; N = 29): 0 N
PR (advanced TNBC; N = 29): 6 N
ORR (advanced TNBC; N = 29, (95% CI)): 21 (8–40) %
mDOR (advanced TNBC; N = 29, (95% CI)): 4.3 (1.3–10.2) mo
mPFS (advanced TNBC; N = 29, (95% CI)): 1.5 (1.4–4.3) mo
CR (number) ([1]; 2.1 mg/kg every 3 weeks): 1
CR (number) ([1]; 2.8 mg/kg every 2 weeks): 1
PR (number) ([1]; 2.8 mg/kg every 2 weeks): 2
CR (number) ([1]; 3.2 mg/kg every 2 weeks): 1
PR (number) ([1]; 3.2 mg/kg every 2 weeks): 1
overall objective response rate ([1]; both regimens, n = 63): 27%
patients achieving CR ([1]; every 2 weeks): 11%
patients achieving PR ([1]; every 2 weeks): 16%
ORR [1, 6]: 26 (9–51) %
mDOR [1, 6]: 6.5 (3.9–8.3) mo
mPFS [1, 6]: 3.8 (3.1–7.4) mo
patients achieving CR ([1]; every 3 weeks): 7%
patients achieving PR ([1]; every 3 weeks): 21%
ORR [1, 7]: 27 (15–43) %
mDOR [1, 7]: 4.2 (2.8–8.3) mo
mPFS [1, 7]: 2.9 (2.3–5.5) mo
patients with ADA at baseline (not boosted by treatment) ([2]; every 2 weeks cohorts): 4%
patients with treatment-induced ADA and NAb ([2]; every 2 weeks, 25 evaluable patients): 4%
infusion-related reaction in ADA-positive patient ([2]; every 2 weeks, one patient, day 1 cycle 4, resolved same day): grade 2 IRR
patients positive for treatment-induced ADA ([2]; every 3 weeks, 108 evaluable patients): 10.2%
antitumor activity compared with standard chemotherapy ([3]; patient-derived xenograft models): greater antitumor activity than standard chemotherapy
antitumor effect in patient-derived xenograft models ([3]; preclinical): sustained tumor regression
effect on tumor-initiating cells (TICs) ([3]; serial transplantation experiments): reduced the frequency of TICs
